In ChEMBL document CHEMBL3244193, “Design of species- or isozyme-specific enzyme inhibitors. 3. Species and isozymic differences between mammalian and bacterial adenylate kinases in substituent tolerance in an enzyme-substrate complex” (J Med Chem, 1979) one finds Ki and IC50 data, which are given here for ten compounds.

Assay [1] addresses Adenylate kinase 2, mitochondrial (Rattus norvegicus, UniProt P29410). The experiment in a line: Competitive inhibition of Sprague-Dawley rat liver adenylate kinase 2 by Lineweaver-Burk plot analysis. In outline: (§1)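 Inhibition constants from the coupled NADH assay (A340, 23 °C, 0.25 mM AMP, pH 7.6). Two inhibitor levels were each run against five or more ATP levels: 0.1-0.8 mM for AK II/III, 0.15-1.1 mM for muscle AK. Ki applies to ATP-competitive inhibition and I50 to noncompetitive inhibition.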

In assay [2] the target is GTP:AMP phosphotransferase AK3, mitochondrial (Rattus norvegicus, UniProt P29411). The experiment in a line: Competitive inhibition of Sprague-Dawley rat liver adenylate kinase 3 by Lineweaver-Burk plot analysis. In outline:
as §1

Assay [3] addresses T1, Adenylate kinase isoenzyme 1 (Rattus norvegicus, UniProt P39069).
T1 sequence (P39069 whole entry): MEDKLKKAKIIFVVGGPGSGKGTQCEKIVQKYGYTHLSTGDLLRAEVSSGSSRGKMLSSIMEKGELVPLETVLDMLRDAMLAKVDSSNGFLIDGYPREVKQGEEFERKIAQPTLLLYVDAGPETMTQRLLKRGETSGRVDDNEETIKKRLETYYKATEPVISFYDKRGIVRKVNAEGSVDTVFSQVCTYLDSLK
Nature of the assay: Noncompetitive inhibition of Sprague-Dawley rat muscle adenylate kinase by Lineweaver-Burk plot analysis. Conditions: read-out: I50. In outline: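 Enzyme source: rat skeletal muscle homogenized in KHPO4/glucose/EDTA/dithioerythritol/glycerol buffer and spun 1 h at 90000g, 2 °C. Electrofocused at pH 6-8; the AK zone (pI 6.4) was dialyzed as for the liver isozymes and held at 4 °C.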

Assay [4] is described as follows: Noncompetitive inhibition of Escherichia coli adenylate kinase by Lineweaver-Burk plot analysis. The conditions noted are these: read-out: I50. The gist of the method: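 E. coli B AK partially purified by ammonium sulfate fractionation and DEAE-cellulose chromatography; the single AK-active protein had pI 4.9. ATP KM was 0.06 mM with AMP at 0.13–0.29 mM in the coupled NADH assay (A340, 23 °C, pH 7.6 Tris).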

Broadly, the Ki is a measure of affinity in units of concentration, obtained from inhibition or displacement. A lower Ki goes with higher affinity.

Chain of GTP:AMP phosphotransferase AK3, mitochondrial (P29411 whole entry): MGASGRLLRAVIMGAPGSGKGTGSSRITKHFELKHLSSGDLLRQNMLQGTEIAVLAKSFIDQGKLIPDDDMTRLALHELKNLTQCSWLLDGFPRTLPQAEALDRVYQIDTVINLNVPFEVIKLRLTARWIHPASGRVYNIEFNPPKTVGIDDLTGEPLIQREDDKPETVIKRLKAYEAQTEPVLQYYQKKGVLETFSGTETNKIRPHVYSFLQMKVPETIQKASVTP

For the compound `Nc1ncnc2c1nc(Sc1ccccc1)n2[C@@H]1O[C@H](COP(=O)(O)OP(=O)(O)OP(=O)(O)O)[C@@H](O)[C@H]1O`, in assay [1], the affinity, expressed as Ki, was 320 µM.
As for `CSc1nc2c(N)ncnc2n1[C@@H]1O[C@H](COP(=O)(O)OP(=O)(O)OP(=O)(O)O)[C@@H](O)[C@H]1O`, the Ki in assay [1] was 320 µM; in assay [2], 360 µM. Further, the IC50 in assay [3] was 5950 µM.
Turning to `CC(=O)NCCCCCCNc1ncnc2c1ncn2[C@@H]1O[C@H](COP(=O)(O)OP(=O)(O)OP(=O)(O)O)[C@@H](O)[C@H]1O`, in assay [2], the Ki stood at 4750 µM. The IC50 in assay [3] came to 12900 µM.
Turning to `CCCCCSc1nc2c(N)ncnc2n1[C@@H]1O[C@H](COP(=O)(O)OP(=O)(O)OP(=O)(O)O)[C@@H](O)[C@H]1O`, the values for the Ki in assay [1] and in assay [2] were 80 µM and 60 µM, respectively.
Take `CCSc1nc2c(N)ncnc2n1[C@@H]1O[C@H](COP(=O)(O)OP(=O)(O)OP(=O)(O)O)[C@@H](O)[C@H]1O`: the Ki amounted to 80 µM in assay [1] and 50 µM in assay [2]. The IC50 in assay [4] is 5900 µM.
Consider `Nc1ncnc2c1nc(SCCCCO)n2[C@@H]1O[C@H](COP(=O)(O)OP(=O)(O)OP(=O)(O)O)[C@@H](O)[C@H]1O`, for which the Ki in assay [1] came to 145 µM; in assay [2], 130 µM.
For `CCCSc1nc2c(N)ncnc2n1[C@@H]1O[C@H](COP(=O)(O)OP(=O)(O)OP(=O)(O)O)[C@@H](O)[C@H]1O`, the figures for the Ki in assay [1] and in assay [2] were 55 µM and 65 µM, respectively. Besides, the figures for the IC50 in assay [4] and in assay [3] were 4700 µM and 6150 µM, respectively.
`Nc1ncnc2c1nc(SCCO)n2[C@@H]1O[C@H](COP(=O)(O)OP(=O)(O)OP(=O)(O)O)[C@@H](O)[C@H]1O`: the figures for the Ki in assay [1] and in assay [2] were 250 µM and 220 µM, respectively.
As for `O=C(CI)NCCCCCNc1ncnc2c1ncn2[C@@H]1O[C@H](COP(=O)(O)OP(=O)(O)OP(=O)(O)O)[C@@H](O)[C@H]1O`, the IC50 in assay [4] was 4750 µM.
Consider `CCCCSc1nc2c(N)ncnc2n1[C@@H]1O[C@H](COP(=O)(O)OP(=O)(O)OP(=O)(O)O)[C@@H](O)[C@H]1O`, for which the Ki in assay [1] came out at 75 µM; in assay [2], 60 µM. In assay [3], the IC50 came to 6200 µM.
